From ChEMBL document CHEMBL1135710, “Novel mycophenolic adenine bis(phosphonate) analogues as potential differentiation agents against human leukemia” (J Med Chem, 2002)
Calls of active or inactive are those of the source. The rule behind the calls is not given here.

Experiments:
K562 [1] = test: Compound effect on differentiation of K562 cells, % of benzidine positive cells at 1.6 uM; assay type: functional, Homo sapiens
K562 [2] = test: Compound effect on differentiation of K562 cells, % of benzidine positive cells at 1.0 uM; assay type: functional, Homo sapiens
K562 [3] = test: Antiproliferative activity against K562 cells; assay type: functional, cell-based, Homo sapiens
[4] = biological target: T1, Inosine-5'-monophosphate dehydrogenase 1 (Homo sapiens, UniProt P20839); test: Inhibitory activity against human Inosine-5'-monophosphate dehydrogenase 1 (IMPDH type I)
Summary of the method: (§1)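 Human IMPDH isoforms type I and type II assayed separately. Substrate, cofactor and inhibitor were premixed, and the reaction was started by adding enzyme. Values are reported as Ki.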
Target sequence in this assay (P20839 whole entry, canonical isoform): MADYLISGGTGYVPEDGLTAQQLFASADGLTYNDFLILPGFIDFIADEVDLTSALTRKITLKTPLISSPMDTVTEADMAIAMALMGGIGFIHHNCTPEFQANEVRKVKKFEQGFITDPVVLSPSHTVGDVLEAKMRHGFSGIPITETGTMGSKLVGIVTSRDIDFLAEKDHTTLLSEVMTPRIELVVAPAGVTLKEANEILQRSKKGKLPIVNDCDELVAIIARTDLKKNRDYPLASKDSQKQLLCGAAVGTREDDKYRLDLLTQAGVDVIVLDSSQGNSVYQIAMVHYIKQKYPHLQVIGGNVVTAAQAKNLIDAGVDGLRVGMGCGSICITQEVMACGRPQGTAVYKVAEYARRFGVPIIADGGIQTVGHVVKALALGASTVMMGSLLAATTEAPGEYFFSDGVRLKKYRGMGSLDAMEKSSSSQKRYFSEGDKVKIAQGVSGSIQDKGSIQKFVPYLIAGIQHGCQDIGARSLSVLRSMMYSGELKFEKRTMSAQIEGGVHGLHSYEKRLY

[5] = biological target: T1, Inosine-5'-monophosphate dehydrogenase 1; test: Inhibitory activity against human Inosine-5'-monophosphate dehydrogenase 1 (IMPDH type I);NA is not active; summary of the method: as §1
Target sequence in this assay (P20839 2-514 limits assumed): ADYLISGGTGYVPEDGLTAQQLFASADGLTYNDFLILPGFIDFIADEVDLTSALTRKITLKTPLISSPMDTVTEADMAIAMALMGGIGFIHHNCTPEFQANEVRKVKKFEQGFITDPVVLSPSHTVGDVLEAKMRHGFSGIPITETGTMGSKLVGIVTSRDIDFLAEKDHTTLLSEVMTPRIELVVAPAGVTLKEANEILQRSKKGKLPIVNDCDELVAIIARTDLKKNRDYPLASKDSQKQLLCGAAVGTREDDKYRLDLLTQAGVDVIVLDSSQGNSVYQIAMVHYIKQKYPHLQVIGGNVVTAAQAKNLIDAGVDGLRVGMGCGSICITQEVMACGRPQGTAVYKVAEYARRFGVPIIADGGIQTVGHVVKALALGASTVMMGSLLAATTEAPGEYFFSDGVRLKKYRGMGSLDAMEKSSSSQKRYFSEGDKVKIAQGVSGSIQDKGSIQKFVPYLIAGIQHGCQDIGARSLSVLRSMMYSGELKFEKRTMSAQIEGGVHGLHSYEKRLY

K562 [6] = test: Concentration of the Antiproliferative compound required for the 50% inhibition of Growth against K562 cells; assay type: functional, cell-based; settings: Homo sapiens
[7] = biological target: T2, Inosine-5'-monophosphate dehydrogenase 2 (Homo sapiens, UniProt P12268); test: Inhibitory activity against human Inosine-5'-monophosphate dehydrogenase 2 (IMPDH type II);NA is not active; summary of the method: as §1
K562 [8] = test: Compound effect on differentiation of K562 cells, % of benzidine positive cells at 100 uM; assay type: functional, Homo sapiens
[9] = biological target: T2, Inosine-5'-monophosphate dehydrogenase 2; test: Inhibitory activity against human Inosine-5'-monophosphate dehydrogenase 2 (IMPDH type II)
K562 [10] = test: Compound effect on differentiation of K562 cells, % of benzidine positive cells at 14.3 uM; assay type: functional, Homo sapiens
K562 [11] = test: Compound effect on differentiation of K562 cells, % of benzidine positive cells at 1.5 uM; assay type: functional, Homo sapiens
K562 [12] = test: Compound effect on differentiation of K562 cells, % of benzidine positive cells at 10 uM; assay type: functional, Homo sapiens
K562 [13] = test: Compound effect on differentiation of K562 cells, % of benzidine positive cells at 15 uM; assay type: functional, Homo sapiens
K562 [14] = test: Compound effect on differentiation of K562 cells, % of benzidine positive cells at 20 uM; assay type: functional, Homo sapiens
K562 [15] = test: Compound effect on differentiation of K562 cells, % of benzidine positive cells at 14 uM; assay type: functional, Homo sapiens
[16] = biological target: T1, Inosine-5'-monophosphate dehydrogenase 1; test: Inhibitory activity against human Inosine-5'-monophosphate dehydrogenase 1 (IMPDH type I); NA is not active; summary of the method: as §1
Target sequence in this assay (P20839 2-514 limits assumed): as above

[17] = biological target: T2, Inosine-5'-monophosphate dehydrogenase 2; test: Inhibitory activity against human Inosine-5'-monophosphate dehydrogenase 2 (IMPDH type II); NA is not active; summary of the method: as §1

Row | Compound | Ki [4] [µM] | IC50 (K562 [6]) [µM] | Ki [9] [µM] | Effect (K562 [2]) [%] | further results
1 | COc1c(C)c2c(c(O)c1CCOP(=O)(O)CP(=O)(O)OC[C@H]1O[C@@H](n3cnc4c(N)ncnc43)[C@H](O)[C@@H]1O)C(=O)OC2 | – | – | – | 40.9 | Effect (K562 [1]): 65.4%
2 | COc1c(C)c2c(c(O)c1CCOP(=O)(O)CP(=O)(O)OCCc1c(O)c3c(c(C)c1OC)COC3=O)C(=O)OC2 | 2.3 | 2090 | 0.47 | 0.4 | Effect (K562 [8]): 4.4%
3 | NC(=O)c1csc([C@@H]2O[C@H](COP(=O)(O)CP(=O)(O)OC[C@@H]3O[C@H](n4cnc5c(N)ncnc54)[C@@H](O)[C@H]3O)[C@@H](O)[C@H]2O)n1 | 0.11 | – | 0.11 | 2.4 | Effect (K562 [10]): 35%
4 | COc1c(C)c2c(c(O)c1C/C=C(\C)COP(=O)(O)CP(=O)(O)OC[C@@H]1O[C@H](n3cnc4c(N)ncnc43)[C@@H](O)[C@H]1O)C(=O)OC2 | 0.52 | 0.1 | 0.38 | 63.3 | Effect (K562 [11]): 95%
5 | COc1c(C)c2c(c(O)c1CCOP(=O)(O)CP(=O)(O)O)C(=O)OC2 | 0.89 | 43.2 | 0.4 | 3.3 | Effect (K562 [14]): 67%
6 | NC(=O)c1csc([C@@H]2O[C@H](COP(=O)(O)C(F)(F)P(=O)(O)OC[C@@H]3O[C@H](n4cnc5c(N)ncnc54)[C@@H](O)[C@H]3O)[C@@H](O)[C@H]2O)n1 | 0.3 | – | 0.3 | 3.4 | Effect (K562 [15]): 48%
7 | NC(=O)c1csc([C@H]2O[C@@H](COP(=O)(O)OP(=O)(O)OC[C@H]3O[C@@H](n4cnc5c(N)ncnc54)[C@H](O)[C@@H]3O)[C@H](O)[C@@H]2O)n1 | – | – | – | 2.5 | Effect (K562 [15]): 35%
8 | NC(=O)c1csc([C@@H]2O[C@H](CO)[C@@H](O)[C@H]2O)n1 [TIAZOFURIN] | – | – | – | 5.3 | NA [16]: inactive; Effect (K562 [13]): 80%; NA [17]: inactive

Further lines, with some results ahead:

Row | Ki [4] [µM] | IC50 (K562 [6]) [µM] | Ki [9] [µM] | Compound | Effect (K562 [2]) [%] | further results
9 | 0.04 | – | – | COc1c(C)c2c(c(O)c1C/C=C(\C)CCC(=O)O)C(=O)OC2 [MYCOPHENOLIC ACID] | – | IC50 (K562 [3]): 0.3 µM
10 | – | 1.5 | – | NC(=O)c1cccc([C@@H]2O[C@H](CO)[C@@H](O)[C@H]2O)c1 | – | NA [5]: inactive; NA [7]: inactive
11 | 0.33 | 1.5 | 0.29 | COc1c(C)c2c(c(O)c1C/C=C(/C)CCCOP(=O)(O)CP(=O)(O)OC[C@@H]1OC(n3cnc4c(N)ncnc43)[C@@H](O)[C@H]1O)C(=O)OC2 (stereo partly specified) | 9 | Effect (K562 [12]): 90%
12 | 0.66 | 60 | 0.95 | NC(=O)c1cccc(C2OC(COP(=O)(O)CP(=O)(O)OC[C@@H]3OC(n4cnc5c(N)ncnc54)[C@@H](O)[C@H]3O)[C@@H](O)[C@H]2O)c1 (stereo partly specified) | 0.6 | Effect (K562 [13]): 9.5%
